# High-throughput results: PubChem, several laboratories
# HEK293 NFkB inh: inhibitors of the PMA/ionomycin-induced NF-kB reporter in HEK293 cells; HEK-293 NF-kB luciferase reporter, luminescence; inhibition, % at 3 µM; actives 0.21% (n = 62,000); AID 465;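 active = inhibition above the mean of all tested compounds plus 3 SD, cut at about 40% in these data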;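 also: 0% = stimulated DMSO wells and 100% = 10 µM reference inhibitor 5653914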
#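 System: NF-kB luciferase reporter HEK-293 cells | Replication: Single test | Control set: DMSO vs reference inhibitor | Evaluation: % inhibition | Schedule: 1 h pretreatment, 16 h stimulation, 37 °C | Probe or stimulus: PMA with ionomycin | Compound dosing: One dose, 3 µM | Detection: Luciferase luminescence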
# HTR1A agonist: 5-HT1a (human) receptor agonism; P08908; CHO 5-HT1a Ga15 NFAT-bla reporter, FRET ratio; 0% basal, 100% maximal reference agonist; activation, % at 10 µM; actives 0.56% (n = 65,000);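 active = activation above the screen-wide mean activation plus 3 SD, cut at about 19% in these data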;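 also: 0% = DMSO wells and 100% = 5-CT at EC100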
# 5HT1E antag: 5-HT1E (human) receptor antagonism. P28566. CHO 5-HT1E Ga15 NFAT-bla reporter, FRET, antagonist. actives 0.99% (n = 65,000). inhibition, % at 6 µM;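 active = inhibition above a set limit, the mean inhibition across every tested compound plus 3 SD, cut at about 29% in these data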;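 also: signal is the 460 over 535 nm emission ratio of beta-lactamase substrate; 0% = agonist plus DMSO wells and 100% = wells without agonist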
# Target sequence (P28566 whole entry, looked up): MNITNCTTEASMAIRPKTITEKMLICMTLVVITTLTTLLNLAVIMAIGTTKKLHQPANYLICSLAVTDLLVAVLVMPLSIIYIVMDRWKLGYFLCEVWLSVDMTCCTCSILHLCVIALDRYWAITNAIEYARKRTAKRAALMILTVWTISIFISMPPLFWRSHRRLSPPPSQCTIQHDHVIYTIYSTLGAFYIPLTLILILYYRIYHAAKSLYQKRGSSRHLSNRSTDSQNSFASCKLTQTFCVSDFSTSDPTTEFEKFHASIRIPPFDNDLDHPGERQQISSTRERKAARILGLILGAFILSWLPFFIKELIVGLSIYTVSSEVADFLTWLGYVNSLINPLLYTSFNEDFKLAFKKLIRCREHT
# 5HT1a antag: 5-HT1a (human) receptor antagonism | AID 612 | P08908 | inhibition, % at 10 µM | CHO 5-HT1a Ga15 NFAT-bla reporter, antagonist mode | actives 0.68% (n = 62,000);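 active = inhibition above the mean of all tested compounds plus 3 SD, cut at about 43% in these data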;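 also: receptor stimulated by 5-CT agonist at 100 nM near EC80; beta-lactamase reporter measured by ratiometric fluorescence of a cleavable substrate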
# SKBR3 24h inh: SK-BR-3 proliferation inhibitors. SK-BR-3 viability, CellTiter-Glo ATP luminescence, 24 h; stronger effect = lower value. viability, % at 10 µM. actives 0.47% (n = 41,000). AID 847;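 active = viability at or below the median of all test compounds minus 3 SD, in both replicates if run twice, cut at about 45% in these data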;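 also: 100% = median untreated cell wells and 0% = median positive control drug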
# 5HT1E ag: agonists of human 5-HT1E serotonin receptor. AID 574. P28566. activation, % at 6 µM. actives 0.69% (n = 65,000). CHO 5-HT1E Ga15 NFAT-bla reporter, FRET; 0% DMSO wells, 100% control agonist wells;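 active = activation above a set limit, the screen-wide mean activation plus 3 SD, cut at about 8.5% in these data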;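 also: 100% = positive control agonist at 1 µM giving full maximal response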
# * = called active by the depositor; . = not tested or not shown. A selection: hits, their analogues and other compounds. The true share with any hit is near 2.9%.
SMILES,HEK293 NFkB inh,HTR1A agonist,5HT1E antag,5HT1a antag,SKBR3 24h inh,5HT1E ag
Cc1cc2nc(SCCN3CCCC3)[nH]c2cc1C,-0.6,-1.8,3.0,7.1,96.4,-0.7
O=C(c1ccco1)N(CCCN1CCOCC1)c1nc(-c2ccc(Cl)cc2)cs1,18.3,-3.1,11.7,47.6*,71.5,-0.7
CCn1cc(C(=O)NCc2ccc(C)o2)c2cc(OC)c(OC)cc2c1=O,5.9,0.7,29.0*,10.4,87.7,-0.6
c1cc(Nc2ncnc3sccc23)cc(-c2nnc3n2CCCCC3)c1,-7.0,0.1,29.8*,3.8,.,0.0
COc1ccccc1N1CCN(C(=O)C2CC=CCC2C(=O)O)CC1 (stereo not drawn),20.6,7.4,-2.2,27.4,87.9,49.1*
CCOc1ccc(-c2cc(CCCC(=O)NCCc3ccc(OC)c(OC)c3OC)no2)cc1,19.3,2.1,-2.5,0.6,.,4.1
Cc1ccc(P(=Nc2ccccc2)(N2CCOCC2)N2CCOCC2)o1,3.4,-0.5,-2.6,-1.4,.,-0.6
CCc1ccccc1N1C[C@@]23C=C[C@@H](O2)C(C(=O)OCC(C)C)[C@H]3C1=O (stereo partly drawn),20.9,0.0,-11.0,-8.1,103.0,-0.1
c1ccc(Cn2nnc3c(N4CCc5ccccc5C4)ncnc32)cc1,-0.7,95.5*,4.1,-6.9,.,0.5
CC(C)(C)OC(=O)NCCc1nnc(S(=O)(=O)Cc2ccc(Cl)cc2Cl)o1,17.4,-0.4,12.0,68.7*,79.7,-1.4
CSc1cccc(NC(=O)Nc2ccccc2)c1,0.9,0.1,17.5,25.9,.,10.1*
CCOC(=O)c1c(NC(=O)CSc2n[nH]c(-c3ccco3)n2)sc(C)c1C,7.4,1.5,43.6*,22.5,76.5,-0.5
CC(=O)NCCOc1nc(N(C)C)nc(N2CCOCC2)n1,5.2,25.8*,2.0,-5.5,95.9,-0.5
CCn1cc(C(=O)Nc2ccc(-n3cnnn3)c(OC)c2)c(=O)c2ccc(C)nc21,7.5,-2.0,-2.4,-9.2,74.4,-0.6
COc1ccc(C(O)C(CC(=O)NCCCOC(C)C)C(=O)NCCCOC(C)C)cc1OC (stereo not drawn),12.9,-3.6,-6.8,-14.6,.,0.3
COc1ccccc1N1CCN(C(=O)C(F)F)CC1,8.9,4.6,20.4,2.9,.,1.5
Cn1nnc2cc(C(=O)N3CCCCCC3)ccc21,6.5,-1.9,-9.7,4.1,107.0,0.0
Brc1ccc(-c2cnc(-c3cccs3)o2)cc1,-11.8,-2.2,-13.5,19.2,.,0.4
Cc1ccc(S(=O)(=O)N2CCCN(S(=O)(=O)c3ccc(C)cc3)CC2)cc1,7.7,1.2,1.5,3.7,81.2,19.1*
Cc1ccc(-n2nnnc2SCC(=O)N2c3ccccc3NC(=O)C2(C)C)cc1,8.4,-1.9,0.8,2.0,.,-0.5
COc1ccc(-n2nnnc2S(=O)(=O)CC(=O)N2CCCCC2)cc1,16.9,-0.7,69.1*,92.0*,.,-1.2
c1ccc2c(N3CCCC3)nc(-c3ccncc3)nc2c1,-6.2,0.8,0.2,4.9,81.0,1.1
Cc1nn(C)c(C)c1NS(=O)(=O)c1ccccc1,7.4,-0.9,6.2,-9.5,97.2,-0.2
Cc1cc(Nc2ccccc2)nc(-c2ccccc2O)n1,16.4,-0.2,13.0,20.9,98.6,-0.5
O=C(Nc1ccc(NC(=O)c2ccco2)nc1)c1ccccn1,-21.4,-2.5,-2.4,5.4,87.2,34.4*
SMILES,HEK293 NFkB inh,HTR1A agonist,5HT1E antag,5HT1a antag,SKBR3 24h inh,5HT1E ag
c1ccc2c(c1)CCN(c1ncnc3c1[nH]c1ccccc13)C2,.,1.5,46.4*,.,90.5,0.6
CCOC(=O)c1[nH]c2ccccc2c1NC(=O)c1ccc(Br)o1,20.6,-0.4,10.8,4.0,94.5,-0.1
COc1ccc(C2C=C(c3ccccc3)Nc3nc(CCCO)nn32)cc1 (stereo not drawn),12.0,-1.8,24.3,13.0,.,-0.4
Cc1noc(C)c1COC(=O)C1(c2cccc(F)c2)CCCC1,18.7,-1.8,8.3,18.4,.,-0.8
COc1ccc(-c2cc(CCCC(=O)NCCc3ccc(OC)cc3OC)no2)cc1,20.3,-1.2,6.3,14.1,.,11.5*
Cn1c(C(=O)NCCc2c[nH]c3ccccc23)cc2sccc21,6.4,-4.4,14.6,18.1,.,0.2
CCCOc1c(OC)cccc1C1CC(=O)Nc2cc(OC)c(OC)c(OC)c21 (stereo not drawn),97.8*,-0.7,-13.3,-7.9,86.7,-1.6
COc1ccc(-c2nc(-c3ccc(NC(=O)c4ccncc4)cc3)no2)cc1OC,-1.8,-0.4,28.8*,42.7*,.,1.2
CCn1c2ccccc2c2nnc(SCC(=O)c3ccccc3)nc21,13.8,2.9,30.9*,-12.7,88.3,-1.0
N#Cc1nc(COc2cccc(Cl)c2)oc1N1CCCC1,5.4,23.3*,-0.3,2.6,.,0.0
CCCn1c(=O)n(C)c(=O)c2c3oc(=O)c(NC(=O)c4ccc(F)cc4)cc3[nH]c21,9.3,1.7,5.6,-1.4,.,0.2
COc1cc(Cn2c(N)c(C#N)c3nc4ccccc4nc32)cc(OC)c1,5.6,21.4*,13.8,25.4,80.3,6.0
CCc1ccc(NC(=O)Cn2c(SC)nc3ccccc32)cc1,12.6,-2.2,-5.8,13.1,.,53.7*
CC1Cc2cc(C3(O)C(=O)c4ccccc4C3=O)ccc2N1 (stereo not drawn),5.1,-2.4,-2.1,-8.8,88.5,-0.1
O=C(O)c1ccc2c3c(ncnc13)-c1ccccc1C2=O,-2.2,0.2,5.8,1.1,43.8*,-0.5
Fc1ccc(-c2cc3nc4c(c(N5CCOCC5)n3n2)CCCC4)cc1,8.6,-2.2,26.4,26.8,103.8,-1.4
CCCN1C(=O)C(O)(C/C(C)=N/O)c2ccccc21 (stereo not drawn),-1.7,-0.5,2.8,4.5,114.1,0.4
Cc1noc(C)c1CSc1nc2ccccc2c(=O)n1-c1ccc(F)cc1F,22.1,0.0,20.8,45.5*,.,0.0
C=CCn1c(SCn2nnc3ccccc3c2=O)nnc1C1CCCCC1,10.4,-2.0,-4.5,2.0,.,-0.5
Cc1cccc(S(=O)(=O)C(C#N)c2nc3ccccc3nc2N2CCOCC2)c1 (stereo not drawn),19.4,-2.7,12.5,6.5,93.1,0.1
CC1CCCCN1c1nnc(NC(=O)Cn2c(=O)oc3ccccc32)s1 (stereo not drawn),11.1,2.1,-3.6,-4.1,.,0.2
CCOC(=O)C1=C(C)NC(=O)NC1c1ccc2c(c1)OCCO2 (stereo not drawn),17.8,-4.2,-2.6,8.0,106.0,0.4
CC1=CC(C)(C)N(C(=O)c2ccccc2)c2ccccc21,16.0,-2.7,-2.0,7.3,.,-0.8
